This is an account of results in article PMC5651997 (Chemosphere, 2017).

For series [1], the system named is D. magna. In words: 48 h acute toxicity test, single chemicals. The class given is in vivo, Daphnia magna. As to conditions: for LC50: read-out: LC50 (μM)(95% CI).
The next series relates to detoxification genes. Put plainly: RNA sequencing, differential gene expression after atrazine exposure. Format: in vivo, Daphnia magna. The note with it: 40 μM atrazine, 96 h.
The test system of series [2] is detoxification and sphingolipid homeostasis genes. Put plainly: qPCR confirmation of differential gene expression. Format: in vivo, Daphnia magna. As to conditions: 20 or 40 μM atrazine, 96 h, at least one of the concentrations. The procedure, abridged:
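RNA stabilised and stored at −80°C; 2 μg reverse-transcribed with MMLV. SYBR Green qPCR; efficiency from a 1:1–1:1024 dilution series of pooled untreated and treated samples; triplicate 1:15-diluted samples quantified.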

Another series relates to Daphnia HR96. As to conditions: ref Karimullina et al., 2012; cited from earlier work.
Series [3] has as its system D. magna. Format: in vivo, Daphnia magna. The note with it: neonates, 48 h, 40 μM atrazine.
Series [4] can be described thus: 48 h acute toxicity test, single chemicals. The class given is in vivo, Daphnia magna. The note with it: Daphnia magna, in vivo, LC50 (μM)(95% CI).
The mark [5] stands for this setting: neonates (<24 h old), 48 h, chemical individually, (95% CI).
The mark [6] stands for this setting: neonates (<24 h old), 48 h, chemical individually.

Broadly, the LC50 is the concentration that kills 50% of the test population.

Turning to `CC(C)(c1ccc(O)cc1)c1ccc(O)cc1` [BPA, bisphenol A], the Hillslope in the series on D. magna [1] (setting [5]) was −6.891 (−10.34 to −3.438).
As to `CCNc1nc(Cl)nc(NC(C)C)n1` [atrazine], in the series on detoxification genes (glutathione metabolism pathway), the “logFC, GST 1” value worked out at 1.33 and the “logFC, aminopeptidase” value is 1.13. For the same molecule, in the series with detoxification genes (of 26,646 genes identified), the “number of significantly down-regulated genes” value is 441 and the “number of significantly up-regulated genes” value was found to be 675. Besides, the “expression of two GSTs, cyp370a9, ADH-A and two sphingomyelinases by qPCR” value in series [2] was “significantly up-regulated”. Further, the “potency for activating Daphnia HR96” value with Daphnia HR96 is “greatest potency”.
For the molecule `CCOP(=S)(OCC)Oc1nc(Cl)c(Cl)cc1Cl` [chlorpyrifos], the Hillslope with D. magna [1] (setting [5]) is reported as −2.498 (−3.795 to −1.496).
With `O=S1OCC2C(CO1)C1(Cl)C(Cl)=C(Cl)C2(Cl)C1(Cl)Cl` (centres unmarked) [endosulfan], in the series on D. magna [1] (setting [5]), the Hillslope was −8.310 (−10.52 to −6.098). Besides, the “drop of LC50 in atrazine-containing binary mixture vs chemical alone” value in the series with D. magna [3] amounted to 60%.
The molecule `CCCCCCCCCc1ccc(O)cc1` [p-nonylphenol] registered an LC50 in series [4] of 1.94 µM. In addition, the Hillslope in the series on D. magna [1] (Daphnia magna, in vivo) is given as −5.895 (−8.000 to −3.790). The “drop of LC50 in atrazine-containing binary mixture vs chemical alone” value in the series with D. magna [3] turned out to be 25%.
Turning to `CCOP(=S)(OCC)Oc1ccc([N+](=O)[O-])cc1` [parathion], the Hillslope in the series on D. magna [1] (setting [5]) is −4.831 (−8.368 to −1.294). The LC50 with D. magna [1] (setting [6]) came to 0.0122 µM.
As for `Oc1cc(Cl)ccc1Oc1ccc(Cl)cc1Cl` [triclosan], the Hillslope in the series with D. magna [1] (setting [5]) is given as −4.365 (−6.091 to −3.083). In addition, the LC50 with D. magna [1] (setting [6]) turned out to be 1.08 µM.
